TRPC6 act = mouse TRPC6 channel activation. Q61143. HEK293-TRPC6 membrane potential dye fluorescence; active compounds read high. B-score at 10 µM. 310,000 compounds, 0.13% hits;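 active means B-score of the integrated fluorescence ratio above library mean plus 3 SD, and starting fluorescence ratio within library mean plus 5 SD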;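 further: higher score means more depolarization so channel activation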
Target sequence (Q61143 whole entry, looked up): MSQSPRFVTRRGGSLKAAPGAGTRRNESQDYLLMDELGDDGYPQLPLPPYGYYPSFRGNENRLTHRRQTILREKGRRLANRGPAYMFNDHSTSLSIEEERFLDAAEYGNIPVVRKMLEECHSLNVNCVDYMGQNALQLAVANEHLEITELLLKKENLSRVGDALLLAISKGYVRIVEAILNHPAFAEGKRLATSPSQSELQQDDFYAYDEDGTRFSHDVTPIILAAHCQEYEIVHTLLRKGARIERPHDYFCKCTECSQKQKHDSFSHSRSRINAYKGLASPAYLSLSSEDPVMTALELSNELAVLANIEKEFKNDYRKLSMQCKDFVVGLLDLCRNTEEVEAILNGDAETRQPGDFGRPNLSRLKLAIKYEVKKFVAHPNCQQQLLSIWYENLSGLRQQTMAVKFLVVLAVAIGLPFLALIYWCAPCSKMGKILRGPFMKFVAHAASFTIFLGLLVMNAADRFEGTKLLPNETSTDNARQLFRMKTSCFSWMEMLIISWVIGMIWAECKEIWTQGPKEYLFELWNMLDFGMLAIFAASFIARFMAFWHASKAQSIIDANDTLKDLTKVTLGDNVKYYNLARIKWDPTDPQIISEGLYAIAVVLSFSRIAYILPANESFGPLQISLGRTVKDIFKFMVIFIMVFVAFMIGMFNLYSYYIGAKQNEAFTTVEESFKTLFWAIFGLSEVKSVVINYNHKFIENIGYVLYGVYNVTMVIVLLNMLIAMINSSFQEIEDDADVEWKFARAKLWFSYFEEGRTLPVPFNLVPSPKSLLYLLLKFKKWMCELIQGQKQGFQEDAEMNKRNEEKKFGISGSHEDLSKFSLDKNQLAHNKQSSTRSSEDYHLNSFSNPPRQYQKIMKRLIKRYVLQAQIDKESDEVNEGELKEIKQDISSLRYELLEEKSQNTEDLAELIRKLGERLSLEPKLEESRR
TRPC6 inhibitor = mouse TRPC6 channel inhibition; B-score at 10 µM; Q61143; AID 2553; HEK293-TRPC6, membrane potential dye, ACh-evoked depolarization; active compounds read low; 310,000 compounds, 1.1% hits;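 active means B-score under library mean minus 3 SD, initial fluorescence not abnormally high, positive integrated signal ratio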;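 further: B-score derived from integrated fluorescence ratio over the kinetic read; more negative B-score means stronger inhibition of depolarization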
TRPC4 agonist = opens the mouse TRPC4 cation channel; Q9QUQ5; HEK293 TRPC4beta/mu-opioid, Fluo4 calcium fluorescence; active compounds read high; 310,000 compounds, 0.49% hits; B-score at 10 µM; AID 2237;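 active means B-score above 5 SD of library B-scores, and initial fluorescence ratio not above library mean plus 5 SD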;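 further: positive B-score marks a calcium rise read as TRPC4 activation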
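Assay system: HEK293 stable line with TRPC4beta plus mu-opioid receptor. Times: dye 45 min RT, read 110 s. Measured by: kinetic Fluo4 calcium fluorescence. Measure: B score of integrated ratio. Controls: assay buffer as low control, maximal DAMGO as high control.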
TRPC4 block = TRPC4 (mouse) channel inhibition; Q9QUQ5; HEK293 TRPC4beta/mu-opioid, DAMGO-evoked Fluo4 calcium flux; active compounds read low; B-score at 10 µM; 300,000 compounds, 0.39% hits;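 active means B-score over 3 SD under the library average, no early fluorescence shift, positive overall ratio signal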
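Assay system – HEK293 line stably carrying TRPC4beta and mu-opioid receptor · Doses – single dose · Detection – Fluo4 calcium-dye fluorescence, kinetic read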
TRPC4 PAM = allosteric potentiators of mouse TRPC4 channel | Q9QUQ5 | HEK293 TRPC4beta/mu-opioid, DAMGO EC20, Fluo-4 Ca2+ flux; active compounds read high | B-score at 10 µM | 310,000 compounds, 0.42% hits | AID 2227;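 active means B-score of calcium response area above 5 SD of library B-scores, with initial fluorescence ratio within 5 SD of library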;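 further: B-score of integrated fluorescence ratio over time as area under calcium response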
TRPC4 sel inh 2 = second check of whether TRPC6 inhibitors also affect mouse TRPC4. AID 2776. 920 compounds, 42% hits. shares compounds with TRPC6 inhibitor. inhibition, % at 10 µM. HEK293 TRPC4/MOR, membrane potential dye fluorescence; channel activated by saturating DAMGO dose;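 active means compounds whose fluorescence signal differed from control wells by over 3 SD, either direction, in both duplicate plates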
TRPC4 spec = selectivity of TRPC6 inhibitors: effect on mouse TRPC4. shares compounds with TRPC6 inhibitor. HEK293 TRPC4/mu-opioid, membrane potential fluorescence. activity change, negative = inhibition, % at 10 µM. 920 compounds, 61% hits;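 active means rise or fall in signal beyond 3 SD of buffer-only wells in both replicate plates, either sign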;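 further: integrated kinetic ratio of fluorescence range over baseline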
HEK293 MPD ctr 2-1 = second check of TRPC6 inhibitor effects in parental HEK293 cells. shares compounds with TRPC6 inhibitor. parental HEK293 membrane potential dye fluorescence; maximal acetylcholine challenge after compound addition. signal change vs control, % at 10 µM. 920 compounds, 31% hits. AID 2779;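 active means membrane potential signal moving either way by over 3 SD of the maximum-effect control, in both duplicate plates, meaning non-specific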
HEK293 MPD ctr-1 = parental HEK293 nonspecific activity of TRPC6 inhibitors. shares compounds with TRPC6 inhibitor. parental HEK293 membrane potential dye fluorescence. membrane potential signal change, % at 10 µM. 920 compounds, 60% hits. AID 2780;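 active means membrane potential signal shifting up or down by more than 3 SD of buffer-only wells, on both duplicate plates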
HEK293 MPD ctr-2 = checks TRPC6 modulator effects in parental HEK293 cells; shares compounds with TRPC6 inhibitor; membrane potential dye fluorescence; membrane potential signal change, % at 10 µM; 2,400 compounds, 51% hits; AID 488924;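 active means membrane potential signal moves up or down beyond 5 SD from buffer-only wells, on both duplicate plates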
HEK293 MPD ctr 2-2 = parental HEK293 nonspecific activity of TRPC6 modulators, second screen. shares compounds with TRPC6 inhibitor. membrane potential dye fluorescence; after compound, maximal acetylcholine stimulation. inhibition, % at 10 µM. 2,400 compounds, 14% hits;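 active means membrane potential signal drops by more than 5 SD from the mean control signal, in both duplicate plates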;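 further: plate controls were acetylcholine ECmax control wells for no effect and buffer only wells for full effect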
TRPC4/MOR mod = selectivity of TRPC6 modulators against mouse TRPC4. AID 488927. percent change from control (negative = decrease, positive = increase), % at 10 µM. 2,400 compounds, 69% hits. shares compounds with TRPC6 inhibitor. HEK293 TRPC4/mu-opioid, membrane potential fluorescence;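 active means membrane potential signal moved up or down beyond 5 SD of buffer control wells, in both duplicate plates, actives on both sides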;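 further: plate controls were assay buffer wells for no effect and DAMGO maximal-effect wells for full effect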
TRPC4/MOR inh 2 = second check of whether TRPC6 modulators also affect mouse TRPC4; shares compounds with TRPC6 inhibitor; HEK293 TRPC4/mu-opioid, membrane potential dye fluorescence; stimulated with maximal-effect DAMGO; inhibition, % at 10 µM; 2,400 compounds, 55% hits;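 active means drop in membrane potential signal beyond 5 SD of the control wells in both duplicate plates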;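 further: TRPC4 counter screen for TRPC6 hits run under conditions tuned for TRPC6 not TRPC4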
TRPC6 inh conf = confirmation of mouse TRPC6 inhibitors | shares compounds with TRPC6 inhibitor | HEK293-TRPC6, membrane potential dye, ACh-evoked depolarization | inhibition, % at 10 µM | 3,300 compounds, 43% hits | AID 488960;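 active means fluorescence ratio falls more than 5 SD below the full-stimulation control mean, in both duplicate runs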;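 further: integrated fluorescence ratio of peak minus minimum over baseline after agonist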
TRPC6 act confirm = confirmation of mouse TRPC6 activators. shares compounds with TRPC6 inhibitor. HEK293-TRPC6 membrane potential dye fluorescence, FDSS. activation, % at 10 µM. 2,800 compounds, 11% hits;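 active means ratio signal rise beyond 5 SD above unstimulated control wells' mean, seen in both duplicate runs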;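 further: plate controls were buffer EC0 wells for no effect and acetylcholine ECmax response for full effect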
Active calls of the source: *; i = inactive; x = no result shown. Shown are actives, neighbours in structure and some others; about 2.3% of the full set was active somewhere.

SMILES | TRPC6 act | TRPC6 inhibitor | TRPC4 agonist | TRPC4 block | TRPC4 PAM | HEK293 MPD ctr-2 | HEK293 MPD ctr 2-2 | TRPC4/MOR mod | TRPC4/MOR inh 2 | TRPC6 inh conf | TRPC6 act confirm | others
CCOc1ccc(NC(=O)N[C@@H](Cc2ccccc2)C(=O)O)cc1 | i | i | i | i | i | x | x | x | x | x | x
O=S(=O)(Nc1nc2ccccc2[nH]1)c1ccc(Cl)cc1 | i | -8.7* | i | i | i | x | x | x | x | 52%* | i | TRPC4 sel inh 2=i;TRPC4 spec=i;HEK293 MPD ctr 2-1=i;HEK293 MPD ctr-1=i
c1ccc2c(N3CCCC3)nc(-c3ccncc3)nc2c1 | i | -7.2* | i | i | i | -248%* | i | -42%* | 35%* | 39%* | i
CC1CN(c2ccc([N+](=O)[O-])c(NCCOc3ccccc3)c2)CCN1 (stereo unspecified) | i | -7.3* | i | i | i | x | x | x | x | i | i | TRPC4 sel inh 2=i;TRPC4 spec=-11%*;HEK293 MPD ctr 2-1=i;HEK293 MPD ctr-1=-142%*
O=C(CC1C(=O)NCCN1Cc1cccc(Oc2ccccc2)c1)NCCc1cscn1 (stereo unspecified) | i | i | i | i | i | x | x | x | x | x | x
C=CCOc1ccc(CNC(C)(C)CO)cc1OCC | i | i | i | i | i | x | x | x | x | x | x
CCCCN(C)C(=O)CSc1nc(NCc2ccc(OC)cc2)c2ccccc2n1 | i | -9.7* | i | i | i | x | x | x | x | i | i | TRPC4 sel inh 2=68%*;TRPC4 spec=4.6%*;HEK293 MPD ctr 2-1=i;HEK293 MPD ctr-1=6.4%*
O=C(CN1CCN(Cc2ccccc2)CC1)Nc1ccc([N+](=O)[O-])cc1C(=O)Nc1ccccc1F | i | -5.1* | i | i | i | i | i | i | 70%* | 38%* | i
COc1c(/C=C2\SC(=Nc3ccccc3Cl)NC2=O)cccc1[N+](=O)[O-] | i | i | i | i | i | x | x | x | x | x | x
CCOC(=O)c1c(NC(=O)COC(=O)c2ccccn2)sc(C(=O)N(C)C)c1C | i | i | i | i | i | x | x | x | x | x | x
Cc1ccc(-c2nc(N3CCN(C)CC3)c3ccccc3n2)cc1 | i | -9* | i | i | i | x | x | x | x | i | i | TRPC4 sel inh 2=i;TRPC4 spec=-21%*;HEK293 MPD ctr 2-1=i;HEK293 MPD ctr-1=-360%*
NCCCn1c(C(=O)c2ccc(Cl)cc2)c2ccc(C(F)(F)F)cc2[n+]1[O-] | i | -9.3* | i | i | i | x | x | x | x | 67%* | i | TRPC4 sel inh 2=56%*;TRPC4 spec=-11%*;HEK293 MPD ctr 2-1=i;HEK293 MPD ctr-1=-180%*
COc1ccccc1C(CNC(=O)CSc1ccc2ccccc2c1)N(C)C (stereo unspecified) | i | i | i | i | i | x | x | x | x | x | x
Cc1ccccc1-c1nc(CS(=O)(=O)CC(=O)NCCCN2CCOCC2)c(C)o1 | i | i | i | i | i | x | x | x | x | x | x
COc1ccc(C2=NN(CN3C(=O)C(=O)c4ccccc43)C(c3cccc([N+](=O)[O-])c3)C2)cc1 (stereo unspecified) | i | i | i | i | i | x | x | x | x | x | x
Cc1ccc(Nc2c(-c3ccccn3)nc3cc(C)ccn23)cc1 | i | -5.5* | i | i | i | -134%* | i | -27%* | 72%* | i | i
CC(=O)c1cccc(NC(=O)CCC(=O)Oc2ccc(C)cc2)c1 | i | i | i | i | i | x | x | x | x | x | x
Cc1nc2ccccc2n1CCc1nc2c3ccccc3nc(SCC#N)n2n1 | i | i | i | i | i | x | x | x | x | x | x
Cc1ccc(C(=O)c2c3ccc(C(F)(F)F)cc3[n+]([O-])n2CCCN)cc1 | i | -8.1* | i | i | i | x | x | x | x | 76%* | i | TRPC4 sel inh 2=50%*;TRPC4 spec=-12%*;HEK293 MPD ctr 2-1=i;HEK293 MPD ctr-1=-158%*
O=[N+]([O-])c1ccc(N2CCc3ccccc3C2)cc1 | i | -5.3* | i | i | i | i | i | i | i | i | i
COc1cc(C2NC(=O)CCC2[N+](=O)[O-])c(OC)cc1Br (stereo unspecified) | i | i | i | i | i | x | x | x | x | x | x
c1ccc(-c2cc(NCCN3CCCCC3)c3ccccc3n2)cc1 | i | -8.7* | i | i | i | -182%* | 66%* | -36%* | 72%* | 64%* | i
CN1C(=O)c2ccccc2Sc2ccc(C(=O)O)cc21 | i | i | i | i | i | x | x | x | x | x | x
O=C(CSc1nnnn1C1CCCCC1)Nc1ccc2c(c1)OCO2 | i | -8.7* | i | i | i | x | x | x | x | i | i | TRPC4 sel inh 2=i;TRPC4 spec=i;HEK293 MPD ctr 2-1=i;HEK293 MPD ctr-1=i
COC(=O)c1ccccc1NC(=O)Cn1c(=O)n(CCC(=O)NC2CCN(Cc3ccccc3)CC2)c(=O)c2ccccc21 | i | i | i | i | i | x | x | x | x | x | x
CN1CCN(c2ccccc2/C=C2/C(=O)Nc3ccccc32)CC1 | i | -5* | i | i | i | 120%* | i | 46%* | 72%* | i | x
CCOc1ccc(N(C)c2ccc(/C=C3/SC(=S)NC3=O)cc2)cc1 | 18* | i | i | i | i | i | i | 82%* | i | i | i
COc1ccc2nc(C)c3c(c2c1)OC(C)C3 (stereo unspecified) | i | -7.5* | i | i | i | x | x | x | x | i | i | TRPC4 sel inh 2=i;TRPC4 spec=-17%*;HEK293 MPD ctr 2-1=18%*;HEK293 MPD ctr-1=-236%*
